# ChEMBL document CHEMBL1140128 (J Med Chem, 2008)
# Calls of active or inactive are those of the source. No cut-off for these calls is given here.
# Experiments:
# [1] = biological target: Melanocortin receptor 3 (Mus musculus) (UniProt P33033); test: Agonist activity at mouse MC3R expressed in HEK293 cells by CRE/beta-galactosidase reporter gene assay relative to Ac-His-DPhe7-Arg-Trp-NH2 peptide; format: functional, cell-based
# Outline: (§1)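 HEK293 cells stably expressing the mouse receptor (G418 selection) were transfected with CRE/β-galactosidase reporter. After 48 h they were stimulated for 6 h with peptide (10^-4–10^-12 M) in DMEM with 0.1 mg/mL BSA and 0.1 mM IBMX. Lysates were read with ONPG substrate at OD405 and normalized to protein (OD595) and to a 10^-4 M forskolin control.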
# [2] = biological target: Melanocortin receptor 4 (Mus musculus) (UniProt P56450); test: Agonist activity at mouse MC4R expressed in HEK293 cells by CRE/beta-galactosidase reporter gene assay relative to Ac-His-DPhe7-Arg-Trp-NH2 peptide; format: functional, cell-based; outline: as §1
# Melanocortin receptor 4 (Mus musculus), sequence (P56450 whole entry): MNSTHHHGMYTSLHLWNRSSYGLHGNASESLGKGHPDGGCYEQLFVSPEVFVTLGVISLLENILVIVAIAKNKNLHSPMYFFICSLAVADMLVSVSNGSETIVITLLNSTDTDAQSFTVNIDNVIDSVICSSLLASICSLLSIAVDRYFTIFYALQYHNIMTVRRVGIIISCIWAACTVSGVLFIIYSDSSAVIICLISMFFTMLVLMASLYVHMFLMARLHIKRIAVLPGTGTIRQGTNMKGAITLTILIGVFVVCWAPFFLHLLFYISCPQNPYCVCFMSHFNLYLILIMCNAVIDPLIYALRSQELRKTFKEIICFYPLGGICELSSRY
# [3] = biological target: Melanocortin receptor 5 (Mus musculus) (UniProt P41149); test: Agonist activity at mouse MC5R expressed in HEK293 cells by CRE/beta-galactosidase reporter gene assay relative to Ac-His-DPhe7-Arg-Trp-NH2 peptide; format: functional, cell-based; outline: as §1
# Melanocortin receptor 5 (Mus musculus), sequence (P41149 whole entry): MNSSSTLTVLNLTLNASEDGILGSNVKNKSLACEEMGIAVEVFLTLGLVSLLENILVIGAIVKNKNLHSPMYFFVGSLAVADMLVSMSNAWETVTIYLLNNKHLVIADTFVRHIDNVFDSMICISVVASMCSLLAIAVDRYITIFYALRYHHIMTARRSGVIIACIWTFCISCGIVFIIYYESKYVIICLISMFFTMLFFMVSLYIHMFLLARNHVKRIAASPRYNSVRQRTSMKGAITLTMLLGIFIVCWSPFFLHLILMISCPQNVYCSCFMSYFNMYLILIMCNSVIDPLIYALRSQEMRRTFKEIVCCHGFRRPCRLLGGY
# [4] = biological target: Melanocyte-stimulating hormone receptor (Mus musculus) (UniProt Q01727); test: Agonist activity at mouse MC1R expressed in HEK293 cells by CRE/beta-galactosidase reporter gene assay relative to Ac-His-DPhe7-Arg-Trp-NH2 peptide; format: functional, cell-based; outline: as §1
# Melanocyte-stimulating hormone receptor (Mus musculus), sequence (Q01727 whole entry, looked up): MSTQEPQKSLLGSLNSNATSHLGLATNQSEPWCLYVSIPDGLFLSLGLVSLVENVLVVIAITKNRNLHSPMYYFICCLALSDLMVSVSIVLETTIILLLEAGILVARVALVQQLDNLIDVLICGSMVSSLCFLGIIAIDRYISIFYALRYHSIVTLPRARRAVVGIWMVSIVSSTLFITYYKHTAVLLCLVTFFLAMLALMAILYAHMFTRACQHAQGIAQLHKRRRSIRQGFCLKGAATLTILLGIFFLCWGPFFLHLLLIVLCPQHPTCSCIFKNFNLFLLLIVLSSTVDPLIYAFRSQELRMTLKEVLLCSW
# [5] = species on record: Mus musculus; test: Selectivity for mouse MC4R over mouse MC1R by CRE/beta-galactosidase reporter gene assay
# [6] = species on record: Mus musculus; test: Selectivity for mouse MC4R over mouse MC3R by CRE/beta-galactosidase reporter gene assay
# [7] = biological target: Melanocortin receptor 5 (Mus musculus, UniProt P41149); test: Agonist activity at mouse MC5R expressed in HEK293 cells by CRE/beta-galactosidase reporter gene assay; format: functional, cell-based; outline: as §1
# Melanocortin receptor 5, sequence (P41149 whole entry): as the sequence (P41149 whole entry) above
# [8] = biological target: T1, Melanocortin receptor 4 (Mus musculus, UniProt P56450); test: Agonist activity at mouse MC4R expressed in HEK293 cells by CRE/beta-galactosidase reporter gene assay; format: functional, cell-based; outline: as §1
# T1 sequence (P56450 whole entry): as the sequence (P56450 whole entry) above
# [9] = biological target: T1, Melanocortin receptor 4; test: Antagonist activity at mouse MC4R expressed in HEK293 cells assessed as effect on MT2 peptide-induced response by CRE/beta-galactosidase reporter gene assay; format: functional, cell-based; conditions: read-out: pA2 (converted)
# [10] = biological target: Melanocortin receptor 3 (Mus musculus) (UniProt P33033); test: Agonist activity at mouse MC3R expressed in HEK293 cells up to 100 uM by CRE/beta-galactosidase reporter gene assay; format: functional, cell-based; outline: as §1
# [11] = biological target: Melanocortin receptor 3 (Mus musculus) (UniProt P33033); test: Antagonist activity at mouse MC3R expressed in HEK293 cells assessed as effect on MT2 peptide-induced response up to 100 uM by CRE/beta-galactosidase reporter gene assay; format: functional, cell-based
# Outline: (§2)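 Mouse MC3R HEK293 stable line carrying transfected CRE/β-galactosidase reporter, 6 h stimulation in IBMX-containing medium. Peptides tested for dose-dependent competitive displacement of MTII agonist at up to 10 μM (footnote: up to 100 μM).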
# [12] = biological target: Melanocyte-stimulating hormone receptor (Mus musculus, UniProt Q01727); test: Agonist activity at mouse MC1R expressed in HEK293 cells by CRE/beta-galactosidase reporter gene assay; format: functional, cell-based
# Melanocyte-stimulating hormone receptor, sequence (Q01727 whole entry): as the sequence (Q01727 whole entry, looked up) above
# Outline: (§3)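 HEK293 cells stably expressing the mouse receptor (G418 selection) were transfected with CRE/β-galactosidase reporter. Lysates were read with ONPG substrate at OD405 and normalized to protein (OD595) and to a 10^-4 M forskolin control.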
# [13] = biological target: T2, Melanocortin receptor 3 (Mus musculus, UniProt P33033); test: Antagonist activity at mouse MC3R expressed in HEK293 cells assessed as effect on MT2 peptide-induced response by CRE/beta-galactosidase reporter gene assay; format: functional, cell-based; conditions: for Kb: read-out: pA2 (converted); outline: as §2
# T2 sequence (P33033 whole entry): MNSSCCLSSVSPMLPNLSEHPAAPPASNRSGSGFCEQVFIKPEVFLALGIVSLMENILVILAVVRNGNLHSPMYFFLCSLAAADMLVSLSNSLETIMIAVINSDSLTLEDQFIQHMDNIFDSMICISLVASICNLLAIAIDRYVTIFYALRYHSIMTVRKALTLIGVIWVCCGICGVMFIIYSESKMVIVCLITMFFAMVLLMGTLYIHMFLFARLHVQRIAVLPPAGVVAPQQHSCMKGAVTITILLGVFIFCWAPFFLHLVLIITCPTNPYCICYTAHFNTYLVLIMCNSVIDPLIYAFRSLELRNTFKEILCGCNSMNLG
# [14] = biological target: T2, Melanocortin receptor 3; test: Agonist activity at mouse MC3R expressed in HEK293 cells by CRE/beta-galactosidase reporter gene assay; format: functional, cell-based; outline: as §3
# Melanocortin receptor 3 (Mus musculus), sequence (P33033 whole entry): as above
structure (smiles),measurement,setting,value
CC(=O)N[C@@H](Cc1cnc[nH]1)C(=O)N[C@H](Cc1ccc([N+](=O)[O-])cc1)C(=O)N[C@@H](CCCNC(=N)N)C(=O)N[C@@H](Cc1c[nH]c2ccccc12)C(N)=O,fold change (FC),[1],5
CC(=O)N[C@@H](Cc1cnc[nH]1)C(=O)N[C@H](Cc1ccc(C)cc1)C(=O)N[C@@H](CCCNC(=N)N)C(=O)N[C@@H](Cc1c[nH]c2ccccc12)C(N)=O,fold change (FC),[2],2
same,fold change (FC),[3],2
CC(=O)N[C@@H](Cc1cnc[nH]1)C(=O)N[C@H](Cc1ccc(F)cc1)C(=O)N[C@@H](CCCNC(=N)N)C(=O)N[C@@H](Cc1c[nH]c2ccccc12)C(N)=O,fold change (FC),[4],-2
same,fold change (FC),[1],-2
same,Ratio EC50,[5],200
same,Ratio EC50,[6],200
CC(=O)N[C@@H](Cc1cnc[nH]1)C(=O)N[C@H](Cc1ccc(N)cc1)C(=O)N[C@@H](CCCN=C(N)N)C(=O)N[C@@H](Cc1c[nH]c2ccccc12)C(N)=O,EC50,[7],226 nM
CC(=O)N[C@@H](Cc1cnc[nH]1)C(=O)N[C@H](Cc1ccccc1)C(=O)N[C@@H](CCCNC(=N)N)C(=O)N[C@@H](Cc1c[nH]c2ccccc12)C(N)=O,fold change (FC),[4],1
same,fold change (FC),[1],1
same,fold change (FC),[2],1
same,fold change (FC),[3],1
CC(=O)N[C@@H](Cc1cnc[nH]1)C(=O)N[C@H](Cc1ccc(N)cc1)C(=O)N[C@@H](CCCNC(=N)N)C(=O)N[C@@H](Cc1c[nH]c2ccccc12)C(N)=O,fold change (FC),[4],21
same,fold change (FC),[1],130
same,fold change (FC),[2],96
same,fold change (FC),[3],69
CC(=O)N[C@@H](Cc1cnc[nH]1)C(=O)N[C@H](Cc1ccccc1)C(=O)N[C@@H](CCCN=C(N)N)C(=O)N[C@@H](Cc1c[nH]c2ccccc12)C(N)=O,EC50,[8],2.28 nM
same,Kb,[9],5.01 nM
same,EC50,[7],3.26 nM
CC(=O)N[C@@H](Cc1cnc[nH]1)C(=O)N[C@H](Cc1ccc(C(C)(C)C)cc1)C(=O)N[C@@H](CCCNC(=N)N)C(=O)N[C@@H](Cc1c[nH]c2ccccc12)C(N)=O,Activity,[10],inactive
same,Activity,[11],inactive
CC(=O)N[C@@H](Cc1cnc[nH]1)C(=O)N[C@H](Cc1ccc(C(=O)c2ccccc2)cc1)C(=O)N[C@@H](CCCNC(=N)N)C(=O)N[C@@H](Cc1c[nH]c2ccccc12)C(N)=O,EC50,[12],180 nM
same,EC50,[8],63.8 nM
same,EC50,[7],51.1 nM
CC(=O)N[C@@H](Cc1cnc[nH]1)C(=O)N[C@H](Cc1ccc(Cl)cc1)C(=O)N[C@@H](CCCNC(=N)N)C(=O)N[C@@H](Cc1c[nH]c2ccccc12)C(N)=O,fold change (FC),[3],-2
same,Ratio EC50,[5],200
same,Ratio EC50,[6],200
CC(=O)N[C@@H](Cc1cnc[nH]1)C(=O)N[C@H](Cc1ccc(Cl)c(Cl)c1)C(=O)N[C@@H](CCCN=C(N)N)C(=O)N[C@@H](Cc1c[nH]c2ccccc12)C(N)=O,Ki,[13],260 nM
same,Kb,[13],38 nM
CC(=O)N[C@@H](Cc1cnc[nH]1)C(=O)N[C@H](Cc1ccc(C#N)cc1)C(=O)N[C@@H](CCCNC(=N)N)C(=O)N[C@@H](Cc1c[nH]c2ccccc12)C(N)=O,EC50,[8],2.84 nM
same,fold change (FC),[3],1
CC(=O)N[C@@H](Cc1cnc[nH]1)C(=O)N[C@H](Cc1ccc(O)cc1)C(=O)N[C@@H](CCCNC(=N)N)C(=O)N[C@@H](Cc1c[nH]c2ccccc12)C(N)=O,EC50,[12],2600 nM
same,fold change (FC),[4],23
same,EC50,[14],12500 nM
same,fold change (FC),[1],99
same,EC50,[8],390 nM
same,fold change (FC),[2],171
same,EC50,[7],730 nM
same,fold change (FC),[3],223
CC(=O)N[C@H](Cc1cnc[nH]1)C(=O)NC(Cc1ccc2ccccc2c1)C(=O)N[C@@H](CCCNC(=N)N)C(=O)N[C@@H](Cc1c[nH]c2ccccc12)C(N)=O (stereo in doubt),Ki,[13],5010 nM
CC(=O)N[C@@H](Cc1cnc[nH]1)C(=O)N[C@H](Cc1cccc(Cl)c1)C(=O)N[C@@H](CCCNC(=N)N)C(=O)N[C@@H](Cc1c[nH]c2ccccc12)C(N)=O,Ratio EC50,[6],140
CC(=O)N[C@@H](Cc1cnc[nH]1)C(=O)N[C@H](Cc1ccc(F)cc1)C(=O)N[C@@H](CCCN=C(N)N)C(=O)N[C@@H](Cc1c[nH]c2ccccc12)C(N)=O,EC50,[12],53.7 nM
CC(=O)N[C@@H](Cc1cnc[nH]1)C(=O)N[C@H](Cc1ccc(C(F)(F)F)cc1)C(=O)N[C@@H](CCCNC(=N)N)C(=O)N[C@@H](Cc1c[nH]c2ccccc12)C(N)=O,Ki,[13],6170 nM
same,Kb,[13],162 nM
CC(=O)N[C@@H](Cc1cnc[nH]1)C(=O)N[C@H](Cc1ccc(Br)cc1)C(=O)N[C@@H](CCCNC(=N)N)C(=O)N[C@@H](Cc1c[nH]c2ccccc12)C(N)=O,Ki,[13],350 nM
same,Kb,[13],28.8 nM
CC(=O)N[C@@H](Cc1cnc[nH]1)C(=O)N[C@H](Cc1ccc(Cl)c(Cl)c1)C(=O)N[C@@H](CCCNC(=N)N)C(=O)N[C@@H](Cc1c[nH]c2ccccc12)C(N)=O,fold change (FC),[4],1
